Blank lines part the entries; values can stand above or below the molecule they belong to. Calls of active or inactive are those of the source. The rule behind the calls is not given here. Square brackets hold non-standard residues; d marks the D form. Peptide text beside a SMILES is read from it. * marks the point of attachment. X1 = O=C(c1ccccc1-c1c2ccc(=O)cc-2oc2cc(O)ccc12)*; hArg = N=C(N)NCCCC[C@H](N)C(=O)O; Nle = CCCC[C@H](N)C(=O)O; Aib = CC(C)(N)C(=O)O
Tests used:
[1] = target: T1, Parathyroid hormone/parathyroid hormone-related peptide receptor (Homo sapiens, UniProt Q03431); assay: Displacement of [125I]DPC-AJ1951 from PTH/PTH-related peptide receptor expressed in HKRK-B28 cells; type: cell-based
T1 sequence (Q03431 whole entry): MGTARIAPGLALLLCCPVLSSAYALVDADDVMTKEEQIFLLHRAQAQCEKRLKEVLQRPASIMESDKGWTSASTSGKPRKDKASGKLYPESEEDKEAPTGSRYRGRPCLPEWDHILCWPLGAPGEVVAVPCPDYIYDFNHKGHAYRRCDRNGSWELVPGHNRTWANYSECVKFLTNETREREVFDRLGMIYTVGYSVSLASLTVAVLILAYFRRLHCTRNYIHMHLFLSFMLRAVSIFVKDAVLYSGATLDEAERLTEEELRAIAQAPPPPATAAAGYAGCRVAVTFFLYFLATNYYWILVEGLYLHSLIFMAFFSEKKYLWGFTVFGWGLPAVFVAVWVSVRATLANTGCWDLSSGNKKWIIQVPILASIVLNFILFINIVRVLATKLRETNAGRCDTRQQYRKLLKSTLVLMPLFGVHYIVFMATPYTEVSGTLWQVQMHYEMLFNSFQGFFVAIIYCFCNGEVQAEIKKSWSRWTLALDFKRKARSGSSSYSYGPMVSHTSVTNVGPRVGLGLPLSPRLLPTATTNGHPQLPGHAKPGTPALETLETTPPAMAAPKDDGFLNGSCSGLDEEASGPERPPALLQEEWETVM
Summary of the method: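 Whole HKRK-B28 cells plated at 30,000/well and incubated overnight at 37°C, 5% CO2. Incubated 3 h at room temperature, washed three times, bound radioactivity counted by scintillation.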

[2] = target: T1, Parathyroid hormone/parathyroid hormone-related peptide receptor; assay: Activity at human PTH/PTH-related peptide receptor expressed in HEK293 cells assessed as induction of luciferase activity by CRE-luciferase reporter assay; type: functional, cell-based
[3] = target: T1, Parathyroid hormone/parathyroid hormone-related peptide receptor; assay: Activity at human PTH/PTH-related peptide receptor expressed in SAOS2 cells assessed as cAMP formation; type: functional, cell-based, SAOS-2
Summary of the method: (§1)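 Nonconfluent cells grown at 37°C in DMEM with 10% FBS, refed 12–24 h before assay. Rinsed with warm PBS, detached with prewarmed EDTA (37°C, 5–10 min), spun at 300 × g for 5 min. Resuspended in HBSS/5 mM Hepes/0.1% BSA/0.5 mM IBMX, pH 7.4. cAMP read by AlphaScreen.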

[4] = target: T2, Parathyroid hormone/parathyroid hormone-related peptide receptor (Rattus norvegicus, UniProt P25961); assay: Activity at rat PTH/PTH-related peptide receptor expressed in rat UMR106 cells assessed as cAMP formation; type: functional, cell-based; summary of the method: as §1
T2 sequence (P25961 whole entry): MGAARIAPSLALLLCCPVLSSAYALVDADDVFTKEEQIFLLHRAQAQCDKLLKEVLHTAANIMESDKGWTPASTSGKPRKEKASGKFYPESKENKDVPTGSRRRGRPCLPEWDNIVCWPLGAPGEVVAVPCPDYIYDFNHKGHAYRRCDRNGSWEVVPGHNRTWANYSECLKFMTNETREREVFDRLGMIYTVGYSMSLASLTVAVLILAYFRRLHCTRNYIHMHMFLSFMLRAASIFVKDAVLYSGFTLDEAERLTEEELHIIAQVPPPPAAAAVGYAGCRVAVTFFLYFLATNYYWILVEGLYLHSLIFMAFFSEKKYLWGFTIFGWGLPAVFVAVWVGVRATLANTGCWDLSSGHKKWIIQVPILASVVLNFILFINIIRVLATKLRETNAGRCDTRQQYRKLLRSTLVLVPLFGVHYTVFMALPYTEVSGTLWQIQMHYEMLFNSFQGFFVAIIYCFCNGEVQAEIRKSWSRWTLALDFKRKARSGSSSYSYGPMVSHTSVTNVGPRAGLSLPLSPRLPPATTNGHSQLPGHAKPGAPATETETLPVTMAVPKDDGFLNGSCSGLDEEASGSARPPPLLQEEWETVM

Substance-K receptor = Substance-K receptor (Homo sapiens, UniProt P21452); assay: Inhibition of neurokinin 2 receptor
Substance-K receptor, sequence (P21452 whole entry): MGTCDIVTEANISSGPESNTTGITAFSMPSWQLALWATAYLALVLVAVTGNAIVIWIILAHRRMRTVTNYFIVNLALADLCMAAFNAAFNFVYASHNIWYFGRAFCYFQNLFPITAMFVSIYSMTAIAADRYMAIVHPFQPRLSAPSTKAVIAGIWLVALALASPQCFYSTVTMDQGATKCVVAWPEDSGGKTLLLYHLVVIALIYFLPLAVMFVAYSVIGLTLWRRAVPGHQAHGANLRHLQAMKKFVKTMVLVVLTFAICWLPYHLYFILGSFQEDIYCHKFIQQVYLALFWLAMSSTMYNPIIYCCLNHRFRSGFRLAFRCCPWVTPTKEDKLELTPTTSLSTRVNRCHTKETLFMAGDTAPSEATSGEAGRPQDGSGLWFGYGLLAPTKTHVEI

[5] = target: T1, Parathyroid hormone/parathyroid hormone-related peptide receptor; assay: Antagonist activity at PTH/PTH-related peptide receptor expressed in HKRK-B28 cells assessed as inhibition of parathyroid hormone (1 to 34)-induced cAMP production; type: functional, cell-based
Summary of the method: (§2)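 Cells lifted with EDTA after culture in DMEM with 10% FBS and refeeding 12–24 h before assay. Resuspended in HBSS/5 mM Hepes/0.1% BSA/0.5 mM IBMX, pH 7.4, and stimulated with agonist peptide with or without antagonist. cAMP read by AlphaScreen.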

[6] = target: D(2) dopamine receptor (Homo sapiens) (UniProt P14416); assay: Inhibition of dopamine D2 receptor at 20 uM
[7] = target: Parathyroid hormone/parathyroid hormone-related peptide receptor (Homo sapiens) (UniProt Q03431); assay: Antagonist activity at human PTH/PTH-related peptide receptor expressed in human SaOS2 assessed as inhibition of DPC-AJ1951-induced cAMP production; type: functional, cell-based; conditions: SAOS-2; summary of the method: as §2
[8] = target: Alpha-2C adrenergic receptor (Homo sapiens, UniProt P18825); assay: Inhibition of adrenergic Alpha-2C receptor
Alpha-2C adrenergic receptor, sequence (P18825 whole entry): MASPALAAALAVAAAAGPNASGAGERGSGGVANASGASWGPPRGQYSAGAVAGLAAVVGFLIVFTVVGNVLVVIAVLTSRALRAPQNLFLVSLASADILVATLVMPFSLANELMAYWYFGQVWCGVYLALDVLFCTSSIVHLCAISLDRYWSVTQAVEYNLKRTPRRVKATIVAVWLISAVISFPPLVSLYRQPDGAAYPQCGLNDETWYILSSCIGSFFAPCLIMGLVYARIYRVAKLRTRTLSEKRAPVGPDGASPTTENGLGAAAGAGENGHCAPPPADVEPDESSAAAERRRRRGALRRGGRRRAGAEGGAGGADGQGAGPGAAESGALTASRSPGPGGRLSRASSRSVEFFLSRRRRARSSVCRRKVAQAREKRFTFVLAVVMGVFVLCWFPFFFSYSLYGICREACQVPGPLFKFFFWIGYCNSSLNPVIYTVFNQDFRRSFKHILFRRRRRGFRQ

[9] = target: C-C chemokine receptor type 5 (Homo sapiens) (UniProt P51681); assay: Binding affinity to CCR5 at 20 uM
[10] = target: C-X-C chemokine receptor type 3 (Homo sapiens) (UniProt P49682); assay: Inhibition of CXCR3 at 20 uM
C-X-C chemokine receptor type 3 (Homo sapiens), sequence (P49682 whole entry): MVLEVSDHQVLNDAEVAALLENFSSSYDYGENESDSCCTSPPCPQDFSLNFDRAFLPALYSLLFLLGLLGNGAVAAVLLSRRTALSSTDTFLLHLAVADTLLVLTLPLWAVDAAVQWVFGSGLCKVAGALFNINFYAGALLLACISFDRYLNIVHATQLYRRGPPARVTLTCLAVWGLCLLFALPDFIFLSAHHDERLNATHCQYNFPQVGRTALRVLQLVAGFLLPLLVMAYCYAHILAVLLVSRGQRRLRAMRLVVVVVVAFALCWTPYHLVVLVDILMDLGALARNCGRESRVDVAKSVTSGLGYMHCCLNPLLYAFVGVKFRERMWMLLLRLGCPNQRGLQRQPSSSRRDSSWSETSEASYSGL

[11] = target: Parathyroid hormone/parathyroid hormone-related peptide receptor (Homo sapiens) (UniProt Q03431); assay: Antagonist activity at human PTH/PTH-related peptide receptor expressed in human CL0153 cells assessed as inhibition of DPC-AJ1951-induced cAMP production; type: functional, cell-based; summary of the method: as §2
[12] = target: C-X-C chemokine receptor type 2 (Homo sapiens) (UniProt P25025); assay: Inhibition of CXCR2 at 20 uM
C-X-C chemokine receptor type 2 (Homo sapiens), sequence (P25025 whole entry): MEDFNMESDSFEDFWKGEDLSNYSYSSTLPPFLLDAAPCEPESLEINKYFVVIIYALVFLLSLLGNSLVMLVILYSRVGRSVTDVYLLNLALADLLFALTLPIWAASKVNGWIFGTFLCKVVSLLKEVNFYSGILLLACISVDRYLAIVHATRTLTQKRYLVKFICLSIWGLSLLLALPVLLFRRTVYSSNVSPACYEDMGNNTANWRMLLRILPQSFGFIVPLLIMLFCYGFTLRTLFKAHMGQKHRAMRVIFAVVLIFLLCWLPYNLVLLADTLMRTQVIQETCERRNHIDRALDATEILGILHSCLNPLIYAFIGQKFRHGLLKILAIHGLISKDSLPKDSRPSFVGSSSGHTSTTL

[13] = target: C-C chemokine receptor type 4 (Homo sapiens) (UniProt P51679); assay: Binding affinity to CCR4 at 20 uM
[14] = target: Alpha-1D adrenergic receptor (Homo sapiens, UniProt P25100); assay: Inhibition of adrenergic Alpha-1D receptor
[15] = target: Histamine H1 receptor (Homo sapiens) (UniProt P35367); assay: Inhibition of histamine H1 receptor at 20 uM
Histamine H1 receptor (Homo sapiens), sequence (P35367 whole entry): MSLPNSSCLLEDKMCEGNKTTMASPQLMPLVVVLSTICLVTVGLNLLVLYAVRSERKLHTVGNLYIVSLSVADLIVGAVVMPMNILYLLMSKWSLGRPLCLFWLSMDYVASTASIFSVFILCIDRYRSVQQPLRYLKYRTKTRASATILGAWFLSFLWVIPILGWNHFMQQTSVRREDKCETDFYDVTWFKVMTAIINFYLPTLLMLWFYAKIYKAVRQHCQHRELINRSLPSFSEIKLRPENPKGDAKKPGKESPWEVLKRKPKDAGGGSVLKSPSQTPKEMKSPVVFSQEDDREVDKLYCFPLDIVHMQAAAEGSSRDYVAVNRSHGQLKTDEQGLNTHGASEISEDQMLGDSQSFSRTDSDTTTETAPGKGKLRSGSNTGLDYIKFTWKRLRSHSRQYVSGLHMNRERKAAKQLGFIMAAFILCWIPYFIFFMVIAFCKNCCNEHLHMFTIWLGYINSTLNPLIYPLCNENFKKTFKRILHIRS

[16] = target: Alpha-2A adrenergic receptor (Homo sapiens) (UniProt P08913); assay: Inhibition of adrenergic alpha2A receptor at 20 uM
Alpha-2A adrenergic receptor (Homo sapiens), sequence (P08913 whole entry): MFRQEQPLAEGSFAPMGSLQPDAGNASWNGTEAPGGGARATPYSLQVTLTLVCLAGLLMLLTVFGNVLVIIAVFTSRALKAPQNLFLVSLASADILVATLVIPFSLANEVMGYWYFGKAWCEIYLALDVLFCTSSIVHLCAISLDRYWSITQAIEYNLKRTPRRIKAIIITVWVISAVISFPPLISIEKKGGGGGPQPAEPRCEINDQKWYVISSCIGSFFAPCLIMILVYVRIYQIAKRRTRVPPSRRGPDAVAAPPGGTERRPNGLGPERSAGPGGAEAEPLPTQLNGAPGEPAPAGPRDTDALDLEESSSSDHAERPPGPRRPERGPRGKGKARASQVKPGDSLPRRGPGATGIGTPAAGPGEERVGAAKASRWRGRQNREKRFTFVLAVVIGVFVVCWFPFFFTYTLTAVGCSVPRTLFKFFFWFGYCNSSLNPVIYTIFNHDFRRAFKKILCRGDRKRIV

[17] = target: Alpha-1B adrenergic receptor (Homo sapiens) (UniProt P35368); assay: Inhibition of adrenergic Alpha-1B receptor at 20 uM
Alpha-1B adrenergic receptor (Homo sapiens), sequence (P35368 whole entry): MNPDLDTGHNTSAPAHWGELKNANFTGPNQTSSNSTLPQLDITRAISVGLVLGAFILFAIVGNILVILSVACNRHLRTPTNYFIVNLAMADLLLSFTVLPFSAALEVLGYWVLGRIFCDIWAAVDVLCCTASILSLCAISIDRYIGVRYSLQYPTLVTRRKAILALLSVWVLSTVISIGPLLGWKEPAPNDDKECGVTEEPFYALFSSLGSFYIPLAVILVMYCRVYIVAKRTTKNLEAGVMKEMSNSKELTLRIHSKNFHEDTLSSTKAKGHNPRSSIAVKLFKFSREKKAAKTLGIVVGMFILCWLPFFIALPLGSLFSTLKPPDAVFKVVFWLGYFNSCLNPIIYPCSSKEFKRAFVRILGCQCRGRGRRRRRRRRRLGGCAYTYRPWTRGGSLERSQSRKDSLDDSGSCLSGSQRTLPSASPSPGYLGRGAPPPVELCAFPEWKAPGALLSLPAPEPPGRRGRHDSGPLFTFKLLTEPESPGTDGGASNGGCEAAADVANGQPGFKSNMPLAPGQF

[18] = target: C-C chemokine receptor type 2 (Homo sapiens) (UniProt P41597); assay: Binding affinity to CCR2 at 20 uM
[19] = target: Muscarinic acetylcholine receptor M5 (Homo sapiens) (UniProt P08912); assay: Inhibition of muscarinic M5 receptor at 20 uM
Muscarinic acetylcholine receptor M5 (Homo sapiens), sequence (P08912 whole entry): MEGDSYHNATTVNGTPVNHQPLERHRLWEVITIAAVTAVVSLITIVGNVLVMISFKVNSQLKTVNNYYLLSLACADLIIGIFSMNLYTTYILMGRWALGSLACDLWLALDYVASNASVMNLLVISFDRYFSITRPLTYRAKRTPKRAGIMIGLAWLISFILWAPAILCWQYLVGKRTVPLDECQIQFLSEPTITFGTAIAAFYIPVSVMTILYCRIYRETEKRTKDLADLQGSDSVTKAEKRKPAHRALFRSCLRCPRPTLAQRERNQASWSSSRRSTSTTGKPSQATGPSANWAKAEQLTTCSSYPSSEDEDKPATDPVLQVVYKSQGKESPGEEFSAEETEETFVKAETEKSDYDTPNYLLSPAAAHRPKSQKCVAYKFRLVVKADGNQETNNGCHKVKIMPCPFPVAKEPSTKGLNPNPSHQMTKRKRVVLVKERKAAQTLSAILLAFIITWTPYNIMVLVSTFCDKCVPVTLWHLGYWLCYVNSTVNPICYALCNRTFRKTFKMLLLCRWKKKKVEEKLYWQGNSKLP

[20] = target: C-C chemokine receptor type 1 (Homo sapiens) (UniProt P32246); assay: Binding affinity to CCR1 at 20 uM
C-C chemokine receptor type 1 (Homo sapiens), sequence (P32246 whole entry): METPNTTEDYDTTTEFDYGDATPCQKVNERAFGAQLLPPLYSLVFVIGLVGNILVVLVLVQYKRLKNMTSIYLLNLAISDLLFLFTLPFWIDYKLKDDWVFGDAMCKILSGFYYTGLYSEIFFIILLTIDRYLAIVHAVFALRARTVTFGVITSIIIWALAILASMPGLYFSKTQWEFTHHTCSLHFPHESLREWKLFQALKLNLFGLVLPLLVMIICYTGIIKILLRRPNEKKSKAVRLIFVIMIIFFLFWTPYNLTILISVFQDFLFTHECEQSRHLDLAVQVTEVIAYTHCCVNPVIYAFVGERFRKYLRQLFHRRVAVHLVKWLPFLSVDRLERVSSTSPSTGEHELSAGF

[21] = target: 5-hydroxytryptamine receptor 2C (Homo sapiens) (UniProt P28335); assay: Inhibition of 5HT2C receptor at 20 uM
5-hydroxytryptamine receptor 2C (Homo sapiens), sequence (P28335 whole entry): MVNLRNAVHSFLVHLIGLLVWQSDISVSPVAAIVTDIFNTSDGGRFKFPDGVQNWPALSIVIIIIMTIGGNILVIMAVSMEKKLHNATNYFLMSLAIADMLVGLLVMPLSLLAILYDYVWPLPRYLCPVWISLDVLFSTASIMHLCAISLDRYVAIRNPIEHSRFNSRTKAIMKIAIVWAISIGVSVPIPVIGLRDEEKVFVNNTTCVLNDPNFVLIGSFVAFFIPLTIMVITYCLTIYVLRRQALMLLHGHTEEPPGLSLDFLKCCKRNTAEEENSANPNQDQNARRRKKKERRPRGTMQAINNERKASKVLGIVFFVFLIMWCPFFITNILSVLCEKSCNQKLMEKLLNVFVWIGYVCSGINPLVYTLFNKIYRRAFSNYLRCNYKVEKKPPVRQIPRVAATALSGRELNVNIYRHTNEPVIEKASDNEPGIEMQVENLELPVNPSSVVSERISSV

[22] = target: Parathyroid hormone/parathyroid hormone-related peptide receptor (Rattus norvegicus) (UniProt P25961); assay: Antagonist activity at rat PTH/PTH-related peptide receptor expressed in rat UMR106 cells assessed as inhibition of DPC-AJ1951-induced cAMP production; type: functional, cell-based; summary of the method: as §2
[23] = target: 5-hydroxytryptamine receptor 2A (Homo sapiens, UniProt P28223); assay: Inhibition of 5HT2A receptor
5-hydroxytryptamine receptor 2A, sequence (P28223 whole entry): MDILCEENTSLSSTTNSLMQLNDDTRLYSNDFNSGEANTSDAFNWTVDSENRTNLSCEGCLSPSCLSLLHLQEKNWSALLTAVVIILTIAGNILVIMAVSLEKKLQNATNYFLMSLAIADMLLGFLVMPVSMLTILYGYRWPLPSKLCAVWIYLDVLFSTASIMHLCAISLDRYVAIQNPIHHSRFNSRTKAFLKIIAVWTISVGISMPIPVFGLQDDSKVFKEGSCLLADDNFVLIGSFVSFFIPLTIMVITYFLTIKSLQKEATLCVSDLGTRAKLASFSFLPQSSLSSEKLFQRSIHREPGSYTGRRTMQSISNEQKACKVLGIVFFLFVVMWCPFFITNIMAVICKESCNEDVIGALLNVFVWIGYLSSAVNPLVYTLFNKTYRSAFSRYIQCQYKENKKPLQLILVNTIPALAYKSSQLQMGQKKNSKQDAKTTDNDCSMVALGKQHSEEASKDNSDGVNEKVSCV

[24] = target: T1, Parathyroid hormone/parathyroid hormone-related peptide receptor; assay: Antagonist activity at PTH/PTH-related peptide receptor expressed in HKRK-B28 cells assessed as inhibition of DPC-AJ1951-induced cAMP production; type: functional, cell-based; summary of the method: as §2
[25] = target: C-C chemokine receptor type 3 (Homo sapiens) (UniProt P51677); assay: Binding affinity to CCR3 at 20 uM

IC50 [1]: 7.2 nM | EC50 [2]: 0.06 nM
SMILES: CCCC[C@H](NC(=O)[C@H](CC(C)C)NC(=O)[C@H](CCC(N)=O)NC(=O)[C@@H](NC(=O)[C@H](CCC(=O)O)NC(=O)C(C)(C)NC(=O)[C@@H](NC(=O)C(C)(C)N)C(C)C)[C@@H](C)CC)C(=O)N[C@@H](Cc1cnc[nH]1)C(=O)N[C@@H](CCC(N)=O)C(=O)N[C@@H](CCCCN=C(N)N)C(=O)N[C@@H](C)C(=O)N[C@@H](CCCCN)C(=O)N[C@@H](Cc1ccc(O)cc1)C(N)=O (H-[Aib]V[Aib]EIQL[Nle]HQ[hArg]AKY-NH2)

IC50 [1]: 10600 nM | EC50 [3]: 1430 nM | EC50 [2]: 13 nM | EC50 [4]: 344 nM
SMILES: CCCC[C@H](NC(=O)[C@H](CC(C)C)NC(=O)[C@H](CCC(N)=O)NC(=O)[C@@H](NC(=O)[C@H](CCC(=O)O)NC(=O)[C@H](C)NC(=O)[C@@H](NC(=O)[C@H](C)N)C(C)C)[C@@H](C)CC)C(=O)N[C@@H](Cc1cnc[nH]1)C(=O)N[C@@H](CCC(N)=O)C(=O)N[C@@H](CCCCNC(=N)N)C(=O)N[C@@H](C)C(=O)N[C@@H](CCCCN)C(=O)N[C@@H](Cc1ccc(O)cc1)C(N)=O (H-AVAEIQL[Nle]HQ[hArg]AKY-NH2)

IC50 [1]: 13.5 nM | EC50 [3]: 7.2 nM | EC50 [2]: 0.92 nM
SMILES: CCCC[C@H](NC(=O)[C@H](CC(C)C)NC(=O)[C@H](CCC(N)=O)NC(=O)[C@@H](NC(=O)[C@H](CCC(=O)O)NC(=O)C(C)(C)NC(=O)[C@@H](NC(=O)C(C)(C)N)C(C)C)[C@@H](C)CC)C(=O)N[C@@H](Cc1cnc[nH]1)C(=O)N[C@@H](CCC(N)=O)C(=O)N[C@@H](CCCNC(=N)N)C(=O)N[C@@H](C)C(=O)N[C@@H](CCCCNC(=O)c1ccccc1-c1c2ccc(=O)cc-2oc2cc(O)ccc12)C(=O)N[C@@H](Cc1ccc(O)cc1)C(N)=O (H-[Aib]V[Aib]EIQL[Nle]HQRAK(X1)Y-NH2)

IC50 (Substance-K receptor): 28 µM | IC50 [5]: 68 µM | Activity [6]: inactive | Activity [7]: Active | IC50 [8]: 10.4 µM | IC50 [1]: 990 nM | Activity [9]: inactive | Activity [10]: inactive | Activity [11]: Active | Activity [12]: inactive | Activity [13]: inactive | IC50 [14]: 13.8 µM | Activity [15]: inactive | Activity [16]: inactive | Activity [17]: inactive | Activity [18]: inactive | Activity [19]: inactive | Activity [20]: inactive | Activity [21]: inactive | Activity [22]: Active | IC50 [23]: 15 µM | IC50 [24]: 5.78 µM | Activity [25]: inactive
SMILES: CC[C@@H]1O[C@](/C=C/C2CC2)(C(F)(F)F)c2c(ccc(F)c2F)NC1=O
